We go through 2 compounds from ChEMBL document CHEMBL1671826, “Effect of Inhibiting Histone Deacetylase with Short-Chain Carboxylic Acids and Their Hydroxamic Acid Analogs on Vertebrate Development and Neuronal Chromatin” (ACS Med Chem Lett, 2011).

Activity calls are given as the source filed them. The rule behind the calls is not given here.

The species named for data set [1] is Xenopus laevis. Put plainly: Induction of developmental deffects in frog embryos assessed as loss of anterior structures at 2 mM after 18 hrs. The data set is classed as organism-based. The note with it: in vivo, 2000 µM. In outline:
(§1)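 Xenopus laevis embryos exposed in the whole-organism development assay at 2 mM and scored morphologically for loss of anterior structures, shortened anterior–posterior axis, and heart looping and pigment defects; compared with untreated embryos.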

Data set [2] is filed under the species Xenopus laevis. The data set can be described thus: Induction of histone H3 acetylation in frog embryos at 2 mM after 2 hrs Western blotting. In outline:
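Frog embryos treated from completion of neurulation (stage 18) into tailbud stages for 2 h at the indicated concentrations; histone acetylation read by Western blot.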
(In general: In western blotting, separated proteins are transferred to a membrane and probed.)

The species named for a further data set is Mus musculus. Put plainly: Inhibition of HDAC in mouse primary forebrain neurons assessed as acetylation of histone H3 lysine 9 at 92.5 uM after 24 hrs by immunofluorescence assay.
The species entered for data set [3] is Xenopus laevis. Put plainly: Induction of developmental deffects in frog embryos assessed as heart looping and pigment deffects at 2 mM after 18 hrs. In kind it is organism-based. The note with it: in vivo, 2000 µM. In outline:
as §1

The species named for data set [4] is Xenopus laevis. The data set can be described thus: Induction of developmental deffects in frog embryos assessed as shortening of anterior-posterior axis at 2 mM after 18 hrs. In kind it is organism-based. The note with it: in vivo, 2000 µM. In outline: as §1
Data set [5] is filed under the species Xenopus laevis. The data set can be described thus: Induction of tubulin acetylation in frog embryos at 2 mM after 18 hrs Western blotting. In outline:
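Frog embryos treated from stage 18 (end of neurulation) through tailbud stages (32) for 18 h at the indicated concentrations; acetylated tubulin detected by Western blot.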

The target of data set [6] is T1, Protein deacetylase HDAC6 (Homo sapiens, UniProt Q9UBN7).
T1 sequence (Q9UBN7 whole entry): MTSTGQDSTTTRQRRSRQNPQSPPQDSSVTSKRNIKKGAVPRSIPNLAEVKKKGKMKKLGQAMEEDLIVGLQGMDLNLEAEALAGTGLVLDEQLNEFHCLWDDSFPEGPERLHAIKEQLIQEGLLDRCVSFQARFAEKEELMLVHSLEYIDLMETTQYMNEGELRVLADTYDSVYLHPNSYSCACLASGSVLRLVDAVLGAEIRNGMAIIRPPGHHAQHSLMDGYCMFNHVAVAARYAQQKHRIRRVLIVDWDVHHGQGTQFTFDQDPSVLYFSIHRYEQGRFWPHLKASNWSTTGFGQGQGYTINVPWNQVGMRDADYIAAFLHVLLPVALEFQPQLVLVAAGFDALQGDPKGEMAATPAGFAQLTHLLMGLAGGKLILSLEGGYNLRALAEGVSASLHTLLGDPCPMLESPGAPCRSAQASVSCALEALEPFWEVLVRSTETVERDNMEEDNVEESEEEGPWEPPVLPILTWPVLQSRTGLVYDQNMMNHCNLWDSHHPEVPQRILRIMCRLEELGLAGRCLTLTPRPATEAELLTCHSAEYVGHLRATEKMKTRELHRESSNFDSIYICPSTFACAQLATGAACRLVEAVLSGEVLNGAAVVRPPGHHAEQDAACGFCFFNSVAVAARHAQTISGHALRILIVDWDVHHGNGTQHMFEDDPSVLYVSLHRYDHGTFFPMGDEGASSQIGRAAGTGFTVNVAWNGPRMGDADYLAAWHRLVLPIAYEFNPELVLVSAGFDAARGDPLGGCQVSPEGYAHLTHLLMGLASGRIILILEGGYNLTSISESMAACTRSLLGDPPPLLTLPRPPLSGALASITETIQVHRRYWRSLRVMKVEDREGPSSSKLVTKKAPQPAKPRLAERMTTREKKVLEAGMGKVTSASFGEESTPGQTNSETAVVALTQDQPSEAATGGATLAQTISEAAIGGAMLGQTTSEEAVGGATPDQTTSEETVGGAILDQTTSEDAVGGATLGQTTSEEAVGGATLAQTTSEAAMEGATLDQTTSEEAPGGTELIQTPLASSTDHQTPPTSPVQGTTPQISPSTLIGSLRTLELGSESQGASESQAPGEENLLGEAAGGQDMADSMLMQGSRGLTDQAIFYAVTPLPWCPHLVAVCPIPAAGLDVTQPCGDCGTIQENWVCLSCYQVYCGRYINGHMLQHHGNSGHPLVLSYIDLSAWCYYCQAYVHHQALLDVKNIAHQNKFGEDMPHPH
Put plainly: Inhibition of human recombinant HDAC6. In outline:
(§2)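 Recombinant HDAC isoforms incubated with acetyl-lysine tripeptide–AMC substrate (mimics histone H4 K12), or trifluoroacetyl-lysine-AMC for class IIa enzymes, each substrate at its Km; trypsin cleavage of deacetylated product releases fluorescent AMC. IC50 from two experiments in duplicate, mean ± SD.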

The target of a further data set is Histone deacetylase 3 (Homo sapiens, UniProt O15379). Put plainly: Inhibition of human recombinant HDAC3. In outline: as §2
Another data set has as its target Histone deacetylase 2 (Homo sapiens, UniProt Q92769). Put plainly: Inhibition of human recombinant HDAC2. An outline of the steps:
as §2

A further data set concerns the target Histone deacetylase 1 (Homo sapiens, UniProt Q13547). The data set can be described thus: Inhibition of human recombinant HDAC1. An outline of the steps:
as §2

A further data set deals with Histone deacetylase 5 (Homo sapiens, UniProt Q9UQL6). The data set can be described thus: Inhibition of human recombinant HDAC5. An outline of the steps: as §2
For the next data set, the target named is T2, Histone deacetylase 7 (Homo sapiens, UniProt Q8WUI4).
T2 sequence (Q8WUI4 whole entry): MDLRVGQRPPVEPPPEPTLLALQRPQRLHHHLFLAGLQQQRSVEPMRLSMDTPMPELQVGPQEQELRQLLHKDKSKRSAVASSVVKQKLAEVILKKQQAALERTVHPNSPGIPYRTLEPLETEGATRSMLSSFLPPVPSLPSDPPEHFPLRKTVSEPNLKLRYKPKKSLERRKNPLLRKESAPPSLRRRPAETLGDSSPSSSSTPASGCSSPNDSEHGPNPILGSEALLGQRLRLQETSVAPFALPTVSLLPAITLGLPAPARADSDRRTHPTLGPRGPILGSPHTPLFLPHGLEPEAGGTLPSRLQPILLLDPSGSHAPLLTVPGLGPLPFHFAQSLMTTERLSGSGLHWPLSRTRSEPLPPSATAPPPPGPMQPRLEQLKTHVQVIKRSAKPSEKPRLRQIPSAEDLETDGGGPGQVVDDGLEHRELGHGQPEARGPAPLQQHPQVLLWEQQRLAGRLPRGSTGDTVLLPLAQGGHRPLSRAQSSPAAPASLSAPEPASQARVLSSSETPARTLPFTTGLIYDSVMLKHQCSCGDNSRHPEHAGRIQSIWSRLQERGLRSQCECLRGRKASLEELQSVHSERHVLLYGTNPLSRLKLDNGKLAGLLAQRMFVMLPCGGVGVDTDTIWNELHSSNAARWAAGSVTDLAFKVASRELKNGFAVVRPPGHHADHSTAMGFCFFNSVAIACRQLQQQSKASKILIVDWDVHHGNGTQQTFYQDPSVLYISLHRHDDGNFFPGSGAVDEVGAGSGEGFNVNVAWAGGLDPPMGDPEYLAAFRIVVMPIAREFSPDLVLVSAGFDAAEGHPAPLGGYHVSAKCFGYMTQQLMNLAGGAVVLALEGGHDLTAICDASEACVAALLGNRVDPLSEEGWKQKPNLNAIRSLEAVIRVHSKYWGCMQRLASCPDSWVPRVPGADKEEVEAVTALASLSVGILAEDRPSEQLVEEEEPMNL
Put plainly: Inhibition of human recombinant HDAC7.

Sequence of Histone deacetylase 5 (Q9UQL6 whole entry): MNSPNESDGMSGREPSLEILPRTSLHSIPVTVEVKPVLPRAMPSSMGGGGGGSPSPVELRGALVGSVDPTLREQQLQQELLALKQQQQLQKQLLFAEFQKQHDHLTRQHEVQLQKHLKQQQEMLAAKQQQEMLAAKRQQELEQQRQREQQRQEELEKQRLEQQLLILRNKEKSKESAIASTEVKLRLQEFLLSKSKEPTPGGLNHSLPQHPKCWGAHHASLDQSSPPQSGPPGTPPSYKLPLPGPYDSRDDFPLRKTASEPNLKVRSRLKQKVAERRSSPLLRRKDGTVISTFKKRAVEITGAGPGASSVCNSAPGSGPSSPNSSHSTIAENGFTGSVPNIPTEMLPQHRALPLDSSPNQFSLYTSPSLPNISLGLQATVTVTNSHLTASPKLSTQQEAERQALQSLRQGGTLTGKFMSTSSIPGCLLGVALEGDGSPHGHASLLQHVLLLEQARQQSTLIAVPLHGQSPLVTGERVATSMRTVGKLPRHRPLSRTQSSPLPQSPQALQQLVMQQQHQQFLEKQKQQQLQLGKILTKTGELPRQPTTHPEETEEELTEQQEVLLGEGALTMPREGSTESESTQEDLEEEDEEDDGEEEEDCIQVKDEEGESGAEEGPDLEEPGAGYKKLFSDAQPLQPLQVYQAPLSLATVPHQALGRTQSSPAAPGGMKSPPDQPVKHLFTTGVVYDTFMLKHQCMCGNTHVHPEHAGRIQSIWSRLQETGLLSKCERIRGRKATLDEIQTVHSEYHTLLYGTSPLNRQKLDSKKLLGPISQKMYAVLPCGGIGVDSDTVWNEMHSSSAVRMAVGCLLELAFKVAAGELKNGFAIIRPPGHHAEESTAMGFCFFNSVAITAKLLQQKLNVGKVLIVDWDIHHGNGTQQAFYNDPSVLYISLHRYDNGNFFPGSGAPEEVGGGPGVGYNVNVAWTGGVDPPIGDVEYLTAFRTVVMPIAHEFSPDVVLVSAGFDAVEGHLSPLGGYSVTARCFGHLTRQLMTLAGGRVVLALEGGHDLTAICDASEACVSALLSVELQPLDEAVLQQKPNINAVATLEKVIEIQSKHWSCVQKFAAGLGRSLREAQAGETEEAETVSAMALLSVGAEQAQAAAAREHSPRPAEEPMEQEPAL
Sequence of Histone deacetylase 1 (Q13547 whole entry): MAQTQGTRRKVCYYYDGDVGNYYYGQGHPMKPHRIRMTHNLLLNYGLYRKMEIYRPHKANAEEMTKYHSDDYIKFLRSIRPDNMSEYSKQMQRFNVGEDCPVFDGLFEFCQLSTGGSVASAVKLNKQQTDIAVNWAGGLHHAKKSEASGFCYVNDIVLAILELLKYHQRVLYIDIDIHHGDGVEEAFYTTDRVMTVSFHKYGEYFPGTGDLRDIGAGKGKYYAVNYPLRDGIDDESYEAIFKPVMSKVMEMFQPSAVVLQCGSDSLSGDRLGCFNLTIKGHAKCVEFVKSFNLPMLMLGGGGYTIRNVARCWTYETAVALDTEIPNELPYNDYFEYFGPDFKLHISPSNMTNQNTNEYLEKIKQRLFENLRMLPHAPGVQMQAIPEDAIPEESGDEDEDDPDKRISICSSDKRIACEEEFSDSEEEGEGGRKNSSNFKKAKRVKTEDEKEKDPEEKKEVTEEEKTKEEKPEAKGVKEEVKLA
Sequence of Histone deacetylase 2 (Q92769 whole entry): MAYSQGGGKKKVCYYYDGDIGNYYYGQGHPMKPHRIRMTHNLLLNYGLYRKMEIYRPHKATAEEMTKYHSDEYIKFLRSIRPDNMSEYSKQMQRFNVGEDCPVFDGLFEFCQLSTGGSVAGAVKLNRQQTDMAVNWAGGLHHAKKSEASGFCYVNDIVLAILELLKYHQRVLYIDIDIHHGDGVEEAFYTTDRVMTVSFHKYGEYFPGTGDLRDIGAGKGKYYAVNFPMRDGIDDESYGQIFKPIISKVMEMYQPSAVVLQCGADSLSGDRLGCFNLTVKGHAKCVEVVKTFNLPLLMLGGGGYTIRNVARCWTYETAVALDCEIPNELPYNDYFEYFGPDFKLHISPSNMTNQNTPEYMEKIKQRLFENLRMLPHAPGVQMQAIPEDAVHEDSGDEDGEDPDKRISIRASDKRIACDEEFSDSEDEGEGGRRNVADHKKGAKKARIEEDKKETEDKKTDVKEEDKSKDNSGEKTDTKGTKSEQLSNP
Sequence of Histone deacetylase 3 (O15379 whole entry): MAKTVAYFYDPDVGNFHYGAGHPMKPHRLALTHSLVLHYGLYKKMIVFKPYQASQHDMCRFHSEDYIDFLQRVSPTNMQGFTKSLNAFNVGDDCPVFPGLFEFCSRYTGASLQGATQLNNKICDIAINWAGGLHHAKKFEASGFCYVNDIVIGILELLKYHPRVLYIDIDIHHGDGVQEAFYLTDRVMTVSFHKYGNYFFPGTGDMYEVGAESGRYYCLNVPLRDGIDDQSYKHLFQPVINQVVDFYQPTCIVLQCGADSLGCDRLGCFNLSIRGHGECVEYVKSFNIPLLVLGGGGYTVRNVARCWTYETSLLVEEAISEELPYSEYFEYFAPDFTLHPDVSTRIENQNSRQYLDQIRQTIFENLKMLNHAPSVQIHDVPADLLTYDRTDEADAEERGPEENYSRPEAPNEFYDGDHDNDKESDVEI

By IC50 is commonly meant the concentration at which inhibition is half-maximal. Regarding `CCCC(CCC)C(=O)NO` [VALPROPYLHYDROXAMIC ACID], the Activity entry in the data set filed under Xenopus laevis [1], in the data set listed under Xenopus laevis [3] and in the data set listed under Xenopus laevis [4] was “Non-toxic” each time. In the data set filed under Xenopus laevis [2], the result was inactive. For the same compound, the inhibition entry in the data set filed under Mus musculus is “inactive”. Also, in the data set listed under Xenopus laevis [5], the outcome was Active. In addition, the half-inhibitory concentration (IC50) in data set [6] came to 16 µM; at Histone deacetylase 3, 340 µM; at Histone deacetylase 2 it was 680 µM; at Histone deacetylase 1, 560 µM; at Histone deacetylase 5, 37 µM.

On to `O=C(O)CCCc1ccccc1`, for which the inhibition result in the data set filed under Mus musculus is “inactive”. In addition, the concentration for half-maximal inhibition (IC50) at Histone deacetylase 7 and at Histone deacetylase 5 was more than 2000 µM in each case.
